Measured values from ChEMBL document CHEMBL3774372, “Design, physico-chemical properties and biological evaluation of some new N-[(phenoxy)alkyl]- and N-{2-[2-(phenoxy)ethoxy]ethyl}aminoalkanols as anticonvulsant agents” (Bioorg Med Chem, 2016).
Calls of active or inactive are those of the source. No cut-off for these calls is given here.

Assays:
[1] = target: Prostacyclin receptor (Homo sapiens) (UniProt P43119); experiment: Displacement of [3H]iloprost from human recombinant Prostanoid IP receptor expressed in HEK293 cells at 10^-5 M; type: cell-based
Method in brief: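 Radioligand displacement screen with the test agent at a single 10^-5 M concentration; receptor source and radioligand per target as tabulated (recombinant human cell lines or rat cerebral cortex/urinary bladder).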

[2] = tested on: Rattus norvegicus; experiment: Anticonvulsant activity in rat assessed as protection against maximal electric shock-induced seizures at 30 mg/kg, po measured after […]; type: functional, organism-based
[3] = tested on: Mus musculus; experiment: Anticonvulsant activity in mouse assessed as protection against 6 Hz psychomotor seizure at 20 mg/kg, ip after 0.5 hrs; type: functional, organism-based
Method in brief: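 Suspension in 0.5% methylcellulose given ip to mice; corneal stimulation with 0.2 ms monopolar rectangular pulses at 6 Hz for 3 s from a constant current device, mice restrained then released to observation cage. Protected if normal exploratory behaviour resumed within 10 s of stimulation. Scored as protected/tested, 4 mice per group.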

[4] = tested on: Rattus norvegicus; experiment: Anticonvulsant activity in rat assessed as protection against maximal electric shock-induced seizures at 30 mg/kg, ip measured after 2 hrs; type: functional, organism-based
Method in brief: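 Rats dosed ip or orally as 0.5% methylcellulose suspension; maximal electroshock at listed time. Protection = abolition of hindlimb tonic extension; 4 rats per group, scored protected/tested.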

[5] = target: Adenosine receptor A1 (Homo sapiens) (UniProt P30542); experiment: Displacement of [3H]DPCPX from human recombinant adenosine A1 receptor expressed in CHO cells at 10^-5 M; type: cell-based
Method in brief: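 Radioligand binding screen run at a single test concentration of 10^-5 M. Each target used its stated receptor source (human recombinant CHO or HEK-293 cells, endogenous cell lines, or rat tissue membranes) with the listed radioligand.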

[6] = tested on: Mus musculus; experiment: AUC (0 to infinity) in CD1 mouse plasma at 12.92 mg/kg, ig measured up to 240 mins by LC/ESI-MS/MS analysis; type: ADME, organism-based; set-up: dose 12.92 mg/kg, time infinity, route […]; conditions: in vivo, po, 4 h
[7] = tested on: Mus musculus; experiment: Anticonvulsant activity in ip dosed mouse assessed as protection against subcutaneous pentylenetetrazol-induced seizures measured after […]; type: functional
[8] = tested on: Mus musculus; experiment: Half life in CD1 mouse plasma at 12.92 mg/kg, ip measured up to 240 mins by LC/ESI-MS/MS analysis; type: ADME, organism-based; conditions: in vivo, 4 h
[9] = tested on: Mus musculus; experiment: AUC (0 to infinity) in CD1 mouse plasma at 12.92 mg/kg, ip measured up to 240 mins by LC/ESI-MS/MS analysis; type: ADME, organism-based; set-up: dose 12.92 mg/kg, route intraperitoneal, time infinity; conditions: in vivo, 4 h
[10] = Ratio of drug level in brain to plasma in CD1 mouse at 12.92 mg/kg, ig administered as single dose measured after 5 mins by LC/ESI-MS/MS analysis; type: ADME, organism-based; conditions: brain and plasma, po, read-out: BPR
[11] = Tmax in CD1 mouse brain at 12.92 mg/kg, ig measured up to 240 mins by LC/ESI-MS/MS analysis; type: ADME, organism-based; conditions: po
[12] = Ratio of drug level in brain to plasma in CD1 mouse at 1 mg/kg, iv administered as single dose measured after 30 mins by LC/ESI-MS/MS analysis; type: ADME, organism-based; conditions: brain and plasma, read-out: BPR
[13] = tested on: Rattus norvegicus; experiment: Toxicity in pilocarpine-induced status epilepticus Sprague-Dawley rat model assessed as average weight change at 100 mg/kg, ip measured 24 hrs post first stage 3 seizure; type: organism-based; conditions: in vivo
[14] = AUC (0 to infinity) in CD1 mouse brain at 12.92 mg/kg, ig measured up to 240 mins by LC/ESI-MS/MS analysis; type: ADME, organism-based; set-up: dose 12.92 mg/kg, route […], time infinity; conditions: po
[15] = Cmax in CD1 mouse brain at 12.92 mg/kg, ip measured up to 240 mins by LC/ESI-MS/MS analysis; type: ADME, organism-based; set-up: dose 12.92 mg/kg, route intraperitoneal
[16] = in vitro; conditions: mouse, liver microsomes
[17] = tested on: Rattus norvegicus; experiment: Toxicity in pilocarpine-induced status epilepticus Sprague-Dawley rat assessed as death at 400 mg/kg, ip; type: organism-based; conditions: in vivo
Method in brief: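 Pilocarpine 50 mg/kg ip given to male Sprague-Dawley rats (150–180 g). At the first stage 3–5 seizure (Racine scale), compound was given ip to groups of 8. Deaths and protection were recorded at 0.25–4 h; weight change was measured 24 h after the first stage 3 seizure.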

[18] = Cmax in CD1 mouse brain at 1 mg/kg, iv measured up to 240 mins by LC/ESI-MS/MS analysis; type: ADME, organism-based; set-up: dose 1 mg/kg, route intravenous
[19] = tested on: Rattus norvegicus; experiment: Anticonvulsant activity in pilocarpine-induced status epilepticus Sprague-Dawley rat model at 30 mg/kg, ip after […] during post stage 3 seizure; type: functional, organism-based
[20] = tested on: Rattus norvegicus; experiment: Anticonvulsant activity in pilocarpine-induced status epilepticus Sprague-Dawley rat model at 100 mg/kg, ip after 2 hrs during post stage 3 seizure; type: functional, organism-based
Method in brief: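 Rats given pilocarpine 50 mg/kg ip and observed to first convulsive seizure (Racine stage 3–5, time zero); test drug then given ip in 0.5% methylcellulose. Efficacy = halting further stage 3–5 convulsive seizures; scored protected/tested, time after first stage 3 seizure.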

Prostacyclin receptor (Homo sapiens), sequence (P43119 whole entry): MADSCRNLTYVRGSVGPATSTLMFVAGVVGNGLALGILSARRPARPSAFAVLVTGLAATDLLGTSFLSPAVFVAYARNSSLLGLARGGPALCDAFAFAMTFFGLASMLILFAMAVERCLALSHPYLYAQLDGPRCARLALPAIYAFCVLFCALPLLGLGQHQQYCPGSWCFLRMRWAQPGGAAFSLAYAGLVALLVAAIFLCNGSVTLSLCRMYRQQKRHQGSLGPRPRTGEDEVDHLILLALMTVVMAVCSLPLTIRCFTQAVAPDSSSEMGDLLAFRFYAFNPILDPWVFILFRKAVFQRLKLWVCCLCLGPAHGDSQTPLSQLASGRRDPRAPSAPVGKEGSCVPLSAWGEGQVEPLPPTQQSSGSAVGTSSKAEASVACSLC
Adenosine receptor A1 (Homo sapiens), sequence (P30542 whole entry): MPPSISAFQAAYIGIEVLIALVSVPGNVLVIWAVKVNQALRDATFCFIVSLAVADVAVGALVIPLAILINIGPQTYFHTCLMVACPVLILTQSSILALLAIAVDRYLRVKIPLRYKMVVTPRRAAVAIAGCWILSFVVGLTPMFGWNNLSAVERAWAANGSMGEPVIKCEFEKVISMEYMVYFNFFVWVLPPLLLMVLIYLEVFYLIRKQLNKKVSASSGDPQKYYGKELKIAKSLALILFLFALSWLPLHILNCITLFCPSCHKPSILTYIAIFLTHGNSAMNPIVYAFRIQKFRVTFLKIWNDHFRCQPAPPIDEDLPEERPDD

SMILES: Cc1cccc(C)c1OCCOCCN[C@@H](C)CO
- inhibition [1]: -6%
- Activity [2]: inactive
- Activity [3]: inactive
- Activity [4]: inactive
- inhibition [5]: -6.9%

SMILES: Cc1cccc(C)c1OCCOCCN[C@H](C)CO.Cl
- AUC [6]: 0.396 µg·h/mL
- ED50 [7]: > 45 mg/kg
- t1/2 [8]: 77.2 min
- AUC [9]: 0.903 µg·h/mL
- Kp at 5 min [10]: 1.73
- Tmax [11]: 5 min
- Kp at 0.5 h [12]: 5.41
- Activity [13]: 17.5 g
- AUC(0-inf) [14]: 1220 µg·h/mL
- Cmax [15]: 2360 ng/mL
- half-life at 20 µM [16]: 37 min
- Activity [17]: Non-toxic
- Cmax [18]: 11500 ng/mL

SMILES: Cc1cccc(C)c1OCCOCCN[C@H](C)CO
- Activity [19]: inactive
- Activity [20]: inactive
